Columns and labels:
[1] = target: Glycogen synthase kinase-3 alpha (Homo sapiens) (UniProt P49840); test: Binding affinity to wild-type human full length GSK3A (M1 to S483 residues) expressed in Escherichia coli BL21 at 1 uM by Kinomescan method relative to control
In short: (§1)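 Run as one kinome-wide competition binding panel with each compound at a single fixed concentration. Results were plotted as a kinome-wide selectivity map.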

[2] = target: Serine/threonine-protein kinase TAO3 (Homo sapiens) (UniProt Q9H2K8); test: Binding affinity to wild-type human partial length TAOK3 (M1 to T316 residues) expressed in HEK293 cells at 1 uM by Kinomescan method relative to control; assay type: cell-based
[3] = target: Serine/threonine-protein kinase pim-3 (Homo sapiens) (UniProt Q86V86); test: Binding affinity to wild-type human partial length PIM3 (G16 to A317 residues) expressed in Escherichia coli BL21 at 1 uM by Kinomescan method relative to control
[4] = target: Serine/threonine-protein kinase TNNI3K (Homo sapiens) (UniProt Q59H18); test: Binding affinity to wild-type human full length TNNI3K (M1 to S835 residues) expressed in Escherichia coli BL21 at 1 uM by Kinomescan method relative to control
In short: (§2)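 Kinome-wide competition binding panel run by an outside provider, with each compound tested at a single concentration. Activity is read against the kinase panel.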

[5] = target: Dual specificity mitogen-activated protein kinase kinase 4 (Homo sapiens) (UniProt P45985); test: Binding affinity to wild-type human partial length MEK4 (S84 to D399 residues) expressed in HEK293 cells at 1 uM by Kinomescan method relative to control; assay type: cell-based
[6] = target: Serine/threonine-protein kinase SIK2 (Homo sapiens) (UniProt Q9H0K1); test: Binding affinity to wild-type human full length SIK2 (M1 to N926 residues) expressed in Escherichia coli BL21 at 1 uM by Kinomescan method relative to control; in short: as §2
[7] = target: Serine/threonine-protein kinase 17B (Homo sapiens) (UniProt O94768); test: Binding affinity to wild-type human full length DRAK2 (M1 to C372 residues) expressed in Escherichia coli BL21 at 1 uM by Kinomescan method relative to control; in short: as §1
[8] = target: Serine/threonine-protein kinase DCLK3 (Homo sapiens) (UniProt Q9C098); test: Binding affinity to wild-type human partial length DCAMKL3 (E140 to V628 residues) expressed in Escherichia coli BL21 at 1 uM by Kinomescan method relative to control
[9] = target: Calcium/calmodulin-dependent protein kinase type II subunit beta (Homo sapiens) (UniProt Q13554); test: Binding affinity to wild-type human partial length CAMK2B (M1 to Q380 residues) expressed in Escherichia coli BL21 at 1 uM by Kinomescan method relative to control
[10] = target: Serine/threonine-protein kinase pim-2 (Homo sapiens) (UniProt Q9P1W9); test: Binding affinity to wild-type human partial length PIM2 (M1 to E291 residues) expressed in Escherichia coli BL21 at 1 uM by Kinomescan method relative to control
[11] = target: Serine/threonine-protein kinase 17A (Homo sapiens) (UniProt Q9UEE5); test: Binding affinity to wild-type human partial length DRAK1 (R32 to E363 residues) expressed in Escherichia coli BL21 at 1 uM by Kinomescan method relative to control
[12] = target: Mitogen-activated protein kinase kinase kinase 6 (Homo sapiens) (UniProt O95382); test: Binding affinity to wild-type human partial length ASK2 (M278 to R972 residues) expressed in HEK293 cells at 1 uM by Kinomescan method relative to control; assay type: cell-based; in short: as §2
[13] = tested on: Receptor-type tyrosine-protein kinase FLT3 (Homo sapiens), P36888 [N841I]; test: Binding affinity to human partial length FLT3 N841I mutant (V592 to Y969 residues) expressed in Escherichia coli BL21 at 1 uM by Kinomescan method relative to control
[14] = target: Mitogen-activated protein kinase kinase kinase 15 (Homo sapiens) (UniProt Q6ZN16); test: Binding affinity to wild-type human partial length MAP3K15 (T625 to L932 residues) expressed in HEK293 cells at 1 uM by Kinomescan method relative to control; assay type: cell-based
HEK293 = test: Binding affinity to wild-type Mycobacterium tuberculosis partial length PKNB (M1 to G279 residues) expressed in HEK293 cells at 1 uM by Kinomescan method relative to control; assay type: cell-based
[15] = target: Serine/threonine-protein kinase TBK1 (Homo sapiens) (UniProt Q9UHD2); test: Binding affinity to wild-type human full length TBK1 (M1 to L729 residues) expressed in HEK293 cells at 1 uM by Kinomescan method relative to control; assay type: cell-based
[16] = target: cAMP-dependent protein kinase catalytic subunit beta (Homo sapiens) (UniProt P22694); test: Binding affinity to wild-type human full length PKAC-beta (M1 to F351 residues) expressed in Escherichia coli BL21 at 1 uM by Kinomescan method relative to control; in short: as §2
[17] = target: Calcium/calmodulin-dependent protein kinase type 1D (Homo sapiens) (UniProt Q8IU85); test: Binding affinity to wild-type human partial length CAMK1D (M1 to K299 residues) expressed in Escherichia coli BL21 at 1 uM by Kinomescan method relative to control
[18] = target: Vascular endothelial growth factor receptor 1 (Homo sapiens) (UniProt P17948); test: Binding affinity to wild-type human partial length FLT1 (R781 to F1239 residues) expressed in Escherichia coli BL21 at 1 uM by Kinomescan method relative to control
[19] = target: Serine/threonine-protein kinase D3 (Homo sapiens) (UniProt O94806); test: Binding affinity to wild-type human partial length PRKD3 (S543 to E863 residues) expressed in Escherichia coli BL21 at 1 uM by Kinomescan method relative to control
[20] = target: Serine/threonine-protein kinase mTOR (Homo sapiens) (UniProt P42345); test: Binding affinity to wild-type human partial length MTOR (L1382 to W2549 residues) expressed in HEK293 cells at 1 uM by Kinomescan method relative to control; assay type: cell-based
[21] = target: Myosin light chain kinase 2, skeletal/cardiac muscle (Homo sapiens) (UniProt Q9H1R3); test: Binding affinity to wild-type human partial length MYLK2 (D258 to K570 residues) expressed in Escherichia coli BL21 at 1 uM by Kinomescan method relative to control
[22] = target: SRSF protein kinase 1 (Homo sapiens) (UniProt Q96SB4); test: Binding affinity to wild-type human full length SRPK1 (M1 to S655 residues) expressed in Escherichia coli BL21 at 1 uM by Kinomescan method relative to control; in short: as §2
[23] = target: Dual specificity protein kinase CLK4 (Homo sapiens) (UniProt Q9HAZ1); test: Binding affinity to wild-type human partial length CLK4 (R135 to K481 residues) expressed in Escherichia coli BL21 at 1 uM by Kinomescan method relative to control
[24] = target: Casein kinase I isoform delta (Homo sapiens) (UniProt P48730); test: Binding affinity to wild-type human full length CSNK1D (M1 to K409 residues) expressed in Escherichia coli BL21 at 1 uM by Kinomescan method relative to control; in short: as §1

Chain of SRSF protein kinase 1 (Homo sapiens) (Q96SB4 whole entry, the tested form may be a part): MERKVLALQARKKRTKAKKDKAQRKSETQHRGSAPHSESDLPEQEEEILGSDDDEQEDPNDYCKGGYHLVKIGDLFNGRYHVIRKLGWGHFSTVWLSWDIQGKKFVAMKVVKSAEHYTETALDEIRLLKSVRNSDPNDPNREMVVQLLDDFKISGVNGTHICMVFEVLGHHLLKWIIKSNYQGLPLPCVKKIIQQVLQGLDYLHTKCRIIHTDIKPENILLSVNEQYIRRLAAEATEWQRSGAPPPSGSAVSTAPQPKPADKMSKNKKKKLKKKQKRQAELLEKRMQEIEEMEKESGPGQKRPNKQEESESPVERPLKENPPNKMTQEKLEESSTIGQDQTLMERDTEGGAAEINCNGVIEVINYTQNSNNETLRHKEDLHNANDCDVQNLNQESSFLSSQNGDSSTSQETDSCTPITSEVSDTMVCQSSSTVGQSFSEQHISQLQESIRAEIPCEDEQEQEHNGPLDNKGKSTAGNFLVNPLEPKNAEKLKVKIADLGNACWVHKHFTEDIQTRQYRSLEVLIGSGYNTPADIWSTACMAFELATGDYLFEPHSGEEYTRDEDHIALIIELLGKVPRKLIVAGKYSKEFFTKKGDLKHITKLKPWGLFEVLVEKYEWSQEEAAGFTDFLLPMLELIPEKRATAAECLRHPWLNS
Chain of Myosin light chain kinase 2, skeletal/cardiac muscle (Homo sapiens) (Q9H1R3 whole entry, the tested form may be a part): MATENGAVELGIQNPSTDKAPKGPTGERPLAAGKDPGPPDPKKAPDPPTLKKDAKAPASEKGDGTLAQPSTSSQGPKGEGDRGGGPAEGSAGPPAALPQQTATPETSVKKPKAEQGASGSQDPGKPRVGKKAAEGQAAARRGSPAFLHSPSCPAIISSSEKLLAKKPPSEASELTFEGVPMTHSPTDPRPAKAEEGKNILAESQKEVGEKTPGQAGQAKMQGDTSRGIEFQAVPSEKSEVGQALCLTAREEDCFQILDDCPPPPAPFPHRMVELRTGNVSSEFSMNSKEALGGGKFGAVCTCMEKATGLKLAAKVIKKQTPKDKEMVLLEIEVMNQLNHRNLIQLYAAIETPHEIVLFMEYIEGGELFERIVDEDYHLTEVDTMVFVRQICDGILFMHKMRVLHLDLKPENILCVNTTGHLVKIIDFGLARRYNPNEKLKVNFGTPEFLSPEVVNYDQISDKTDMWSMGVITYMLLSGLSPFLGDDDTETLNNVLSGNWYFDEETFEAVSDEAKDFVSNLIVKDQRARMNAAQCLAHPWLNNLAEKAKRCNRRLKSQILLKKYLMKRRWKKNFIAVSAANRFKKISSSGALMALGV
Chain of Serine/threonine-protein kinase TAO3 (Homo sapiens) (Q9H2K8 whole entry, the tested form may be a part): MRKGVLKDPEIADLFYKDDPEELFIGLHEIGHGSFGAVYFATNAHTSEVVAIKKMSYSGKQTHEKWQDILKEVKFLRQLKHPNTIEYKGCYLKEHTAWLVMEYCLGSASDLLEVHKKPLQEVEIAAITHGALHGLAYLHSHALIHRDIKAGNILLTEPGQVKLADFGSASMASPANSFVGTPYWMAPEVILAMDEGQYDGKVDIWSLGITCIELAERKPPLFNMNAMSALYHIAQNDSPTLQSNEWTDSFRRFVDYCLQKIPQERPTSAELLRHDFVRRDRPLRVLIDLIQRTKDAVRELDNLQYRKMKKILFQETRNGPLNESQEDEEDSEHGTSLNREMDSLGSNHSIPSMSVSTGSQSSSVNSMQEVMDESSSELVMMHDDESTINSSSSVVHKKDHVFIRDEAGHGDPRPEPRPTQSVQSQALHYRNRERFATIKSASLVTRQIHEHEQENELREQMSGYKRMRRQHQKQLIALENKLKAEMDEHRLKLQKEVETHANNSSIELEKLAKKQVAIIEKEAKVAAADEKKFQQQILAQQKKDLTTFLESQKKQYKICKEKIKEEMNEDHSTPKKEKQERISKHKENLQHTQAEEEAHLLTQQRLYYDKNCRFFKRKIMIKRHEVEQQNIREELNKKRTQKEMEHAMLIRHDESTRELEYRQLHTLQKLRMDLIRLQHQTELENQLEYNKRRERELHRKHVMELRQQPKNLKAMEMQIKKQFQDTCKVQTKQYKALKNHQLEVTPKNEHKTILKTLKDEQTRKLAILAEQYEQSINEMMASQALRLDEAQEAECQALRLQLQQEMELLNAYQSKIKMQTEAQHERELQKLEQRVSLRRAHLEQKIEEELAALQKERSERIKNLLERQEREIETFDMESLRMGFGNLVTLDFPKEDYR
Chain of Serine/threonine-protein kinase pim-2 (Homo sapiens) (Q9P1W9 whole entry, looked up, the tested form may be a part): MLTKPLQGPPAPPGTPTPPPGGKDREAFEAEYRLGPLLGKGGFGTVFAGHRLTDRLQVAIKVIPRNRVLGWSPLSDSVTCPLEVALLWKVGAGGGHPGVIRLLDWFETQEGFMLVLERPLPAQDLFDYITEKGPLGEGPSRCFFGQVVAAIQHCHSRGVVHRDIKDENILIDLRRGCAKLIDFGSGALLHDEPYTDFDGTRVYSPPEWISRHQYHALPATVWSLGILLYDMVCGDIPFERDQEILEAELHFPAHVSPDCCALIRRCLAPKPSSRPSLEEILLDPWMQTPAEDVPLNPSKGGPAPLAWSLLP
Chain of Serine/threonine-protein kinase D3 (Homo sapiens) (O94806 whole entry, the tested form may be a part): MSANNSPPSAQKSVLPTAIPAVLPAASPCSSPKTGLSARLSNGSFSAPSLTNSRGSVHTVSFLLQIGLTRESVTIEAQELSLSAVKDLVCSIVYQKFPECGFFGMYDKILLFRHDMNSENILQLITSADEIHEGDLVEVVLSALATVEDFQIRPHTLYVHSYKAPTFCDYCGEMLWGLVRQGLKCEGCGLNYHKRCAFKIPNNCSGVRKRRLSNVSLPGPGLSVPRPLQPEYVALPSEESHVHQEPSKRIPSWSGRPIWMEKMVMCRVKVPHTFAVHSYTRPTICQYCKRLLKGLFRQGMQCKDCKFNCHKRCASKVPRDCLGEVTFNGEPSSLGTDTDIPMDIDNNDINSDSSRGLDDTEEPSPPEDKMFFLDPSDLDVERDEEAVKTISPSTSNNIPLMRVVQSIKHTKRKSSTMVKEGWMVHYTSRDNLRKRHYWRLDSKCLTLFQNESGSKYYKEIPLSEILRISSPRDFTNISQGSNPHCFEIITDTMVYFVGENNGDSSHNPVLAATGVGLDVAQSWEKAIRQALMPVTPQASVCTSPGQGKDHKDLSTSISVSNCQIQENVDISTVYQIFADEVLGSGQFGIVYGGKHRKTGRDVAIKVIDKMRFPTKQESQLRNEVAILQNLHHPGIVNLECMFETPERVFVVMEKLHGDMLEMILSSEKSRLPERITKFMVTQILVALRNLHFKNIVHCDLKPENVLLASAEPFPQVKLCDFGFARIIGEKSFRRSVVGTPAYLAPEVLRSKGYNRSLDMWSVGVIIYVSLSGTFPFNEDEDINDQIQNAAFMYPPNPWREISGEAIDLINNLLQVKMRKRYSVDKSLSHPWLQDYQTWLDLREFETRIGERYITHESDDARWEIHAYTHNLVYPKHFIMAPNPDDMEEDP
Chain of Glycogen synthase kinase-3 alpha (Homo sapiens) (P49840 2-483 limits assumed): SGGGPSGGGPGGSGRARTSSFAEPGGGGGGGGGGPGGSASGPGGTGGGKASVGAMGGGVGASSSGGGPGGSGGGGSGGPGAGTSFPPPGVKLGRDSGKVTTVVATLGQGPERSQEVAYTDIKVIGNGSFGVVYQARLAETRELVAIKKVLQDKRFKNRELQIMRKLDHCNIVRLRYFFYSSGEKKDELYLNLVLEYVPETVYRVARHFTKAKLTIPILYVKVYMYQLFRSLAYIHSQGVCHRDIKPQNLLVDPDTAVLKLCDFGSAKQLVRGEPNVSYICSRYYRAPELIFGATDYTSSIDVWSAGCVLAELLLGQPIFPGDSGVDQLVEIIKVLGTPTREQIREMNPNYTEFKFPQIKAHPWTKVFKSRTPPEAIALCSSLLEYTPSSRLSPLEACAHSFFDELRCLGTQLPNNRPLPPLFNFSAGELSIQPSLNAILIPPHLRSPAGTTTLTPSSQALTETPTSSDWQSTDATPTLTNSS
Chain of Serine/threonine-protein kinase DCLK3 (Homo sapiens) (Q9C098 whole entry, the tested form may be a part): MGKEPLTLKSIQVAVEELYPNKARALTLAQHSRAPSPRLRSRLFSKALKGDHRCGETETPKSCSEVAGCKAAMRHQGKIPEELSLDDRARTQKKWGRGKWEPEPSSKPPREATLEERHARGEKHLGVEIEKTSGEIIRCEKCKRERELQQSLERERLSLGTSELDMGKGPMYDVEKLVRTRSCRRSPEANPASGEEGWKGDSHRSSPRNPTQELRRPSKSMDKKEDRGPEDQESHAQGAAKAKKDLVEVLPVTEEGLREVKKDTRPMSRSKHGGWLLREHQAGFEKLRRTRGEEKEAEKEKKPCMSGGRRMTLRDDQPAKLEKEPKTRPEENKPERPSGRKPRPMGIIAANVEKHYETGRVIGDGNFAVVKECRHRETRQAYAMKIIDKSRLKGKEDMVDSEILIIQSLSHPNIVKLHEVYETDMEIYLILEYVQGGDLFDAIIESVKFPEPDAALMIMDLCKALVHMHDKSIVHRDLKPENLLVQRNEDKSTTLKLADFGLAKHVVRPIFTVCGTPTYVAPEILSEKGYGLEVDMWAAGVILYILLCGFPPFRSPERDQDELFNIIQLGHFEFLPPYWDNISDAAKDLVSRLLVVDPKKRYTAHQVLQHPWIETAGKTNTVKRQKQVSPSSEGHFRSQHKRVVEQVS
Chain of Dual specificity mitogen-activated protein kinase kinase 4 (Homo sapiens) (P45985 whole entry, the tested form may be a part): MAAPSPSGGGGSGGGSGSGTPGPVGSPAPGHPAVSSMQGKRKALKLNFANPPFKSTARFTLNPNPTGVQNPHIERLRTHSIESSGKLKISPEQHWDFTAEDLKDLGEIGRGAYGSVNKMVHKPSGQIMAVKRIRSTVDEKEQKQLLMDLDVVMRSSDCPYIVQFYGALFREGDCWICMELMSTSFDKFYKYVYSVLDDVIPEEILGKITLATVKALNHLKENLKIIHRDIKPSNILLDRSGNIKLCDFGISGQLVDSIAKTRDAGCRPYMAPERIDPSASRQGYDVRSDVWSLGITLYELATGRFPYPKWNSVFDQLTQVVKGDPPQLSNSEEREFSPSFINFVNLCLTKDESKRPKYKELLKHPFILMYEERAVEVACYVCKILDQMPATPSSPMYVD

C=CC(=O)Nc1ccc(C(=O)Nc2ccc(Nc3ncc4c(n3)N(C)c3ccc(C)cc3C(=O)N4C)cc2)cc1
Activity [1]: 100%
Activity [2]: 95%
Activity [3]: 100%
Activity [4]: 77%
Activity [5]: 100%
Activity [6]: 89%
Activity [7]: 87%
Activity [8]: 93%
Activity [9]: 100%
Activity [10]: 100%
Activity [11]: 93%
Activity [12]: 83%
Activity [13]: 100%
Activity [14]: 100%
Activity (HEK293): 94%
Activity [15]: 94%
Activity [16]: 100%
Activity [17]: 100%
Activity [18]: 87%
Activity [19]: 90%
Activity [20]: 87%
Activity [21]: 87%
Activity [22]: 89%
Activity [23]: 100%
Activity [24]: 86%

CCC(=O)Nc1ccc(C(=O)Nc2ccc(Nc3ncc4c(n3)N(C)c3ccc(C)cc3C(=O)N4C)cc2)cc1
Activity [1]: 100%
Activity [2]: 92%
Activity [3]: 82%
Activity [4]: 100%
Activity [5]: 88%
Activity [6]: 78%
Activity [7]: 100%
Activity [8]: 100%
Activity [9]: 96%
Activity [10]: 100%
Activity [11]: 100%
Activity [12]: 89%
Activity [13]: 81%
Activity [14]: 62%
Activity (HEK293): 68%
Activity [15]: 74%
Activity [16]: 100%
Activity [17]: 88%
Activity [18]: 91%
Activity [19]: 81%
Activity [20]: 100%
Activity [21]: 56%
Activity [22]: 86%
Activity [23]: 100%
Activity [24]: 95%
